Source: ChEMBL document CHEMBL1130821 (Bioorg Med Chem Lett, 1998)
Starred links: 1 amine or outer side, 2 acyl side, 3 side chain; linkers in the order of their positions; H or OH if unused. Non-standard residues stand in square brackets, D forms with d. Residues, ends and D or L forms follow the SMILES beside them. X1 = O=C([C@@H]1C(Cc2ccccc2)CCN1[*:1])[*:2]; NMeF = CN[C@@H](Cc1ccccc1)C(=O)O

Legend:
CHO [1] = assay: Compound was evaluated for the inhibition of IPs hydrolysis on intact CHO cells expressing the human tachykinin NK-1 receptor; assay type: functional, cell-based; settings: Cricetulus griseus
Method in brief: (§1)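 Intact CHO cells transfected with the human tachykinin NK-1 receptor. Antagonism of agonist-stimulated phosphoinositide (IP) hydrolysis is expressed as pA2, or as pKB where antagonism was uncompetitive.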

CHO [2] = assay: Compound was evaluated for the inhibition of cAMP formation on intact CHO cells expressing the human tachykinin NK-1 receptor; assay type: functional, cell-based; settings: Cricetulus griseus
Method in brief: (§2)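 Intact CHO cells transfected with the human NK-1 receptor. Antagonist inhibition of agonist-stimulated cAMP formation is reported as pA2, or as pKB for uncompetitive antagonism.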

CHO [3] = assay: Compound was evaluated for the blockade of NKA-induced (neurokinin A) IPs hydrolysis in CHO cells; assay type: functional, cell-based; settings: Cricetulus griseus, read-out: pA2 (converted); method in brief: as §1
CHO [4] = assay: Compound was evaluated for the blockade of [Pro]SP-induced IPs hydrolysis in CHO cells; assay type: functional, cell-based; settings: Cricetulus griseus, read-out: pA2 (converted); method in brief: as §1
CHO [5] = assay: Compound was evaluated for the blockade of [Pro]SP-induced cAMP formation in CHO cells; assay type: functional, cell-based; settings: Cricetulus griseus, read-out: pA2 (converted); method in brief: as §2
Substance-P receptor = Substance-P receptor (Homo sapiens, UniProt P25103); assay: Compound was evaluated for affinity towards human tachykinin NK-1 receptor expressed in CHO cells; assay type: cell-based
Chain of Substance-P receptor (P25103 whole entry): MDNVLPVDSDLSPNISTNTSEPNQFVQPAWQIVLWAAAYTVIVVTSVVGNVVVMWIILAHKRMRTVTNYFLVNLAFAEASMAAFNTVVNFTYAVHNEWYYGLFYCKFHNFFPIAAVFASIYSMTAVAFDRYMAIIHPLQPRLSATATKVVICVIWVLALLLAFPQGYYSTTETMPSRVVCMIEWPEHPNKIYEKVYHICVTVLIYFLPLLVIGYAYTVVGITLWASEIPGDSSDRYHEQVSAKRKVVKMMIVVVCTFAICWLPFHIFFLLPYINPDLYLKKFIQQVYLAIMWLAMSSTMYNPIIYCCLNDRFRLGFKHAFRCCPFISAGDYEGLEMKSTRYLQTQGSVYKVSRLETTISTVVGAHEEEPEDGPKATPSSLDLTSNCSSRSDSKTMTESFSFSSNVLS

Row | Structure (SMILES) | Ki (Substance-P receptor) [µM] | EC50 (CHO [1]) [µM] | EC50 (CHO [2]) [µM] | Kb (CHO [3]) [µM] | Kb (CHO [4]) [µM] | Kb (CHO [5]) [µM]
1 | CSCC[C@H](NC(=O)[C@H](CC(C)C)NC(=O)CNC(=O)[C@@H](NC(=O)[C@H](Cc1ccccc1)NC(=O)[C@H](CO)NC(=O)[C@H](CC(=O)O)NC(=O)[C@@H](NC(=O)[C@H](CCCCN)NC(=O)[C@@H](N)Cc1c[nH]cn1)[C@@H](C)O)C(C)C)C(N)=O [NEUROKININ A] |  | 0.008 | 1.24 |  |  | 
2 | CC(C)C[C@@H](C(=O)N[C@@H](Cc1c[nH]c2ccccc12)C(N)=O)N1CC[C@@]2(CCCN2C(=O)[C@H](Cc2ccc(O)cc2)NC(=O)[C@H](Cc2ccccc2)NC(=O)[C@H](CCCCN)NC(=O)[C@H](CC(N)=O)NC(=O)[C@@H]2CCCN2C(=O)[C@H](CC(=O)O)NC(=O)[C@H](C)NC(=O)[C@@H]2CCC(=O)N2)C1=O | 0.056 |  |  | 0.0126 | 0.0631 | 0.0158
3 | CSCC[C@H](NC(=O)[C@H](CC(C)C)NC(=O)[C@@H]1CCCN1C(=O)[C@H](Cc1ccccc1)NC(=O)[C@H](Cc1ccccc1)NC(=O)[C@H](CCC(N)=O)NC(=O)[C@H](CCC(N)=O)NC(=O)[C@@H]1CCCN1C(=O)[C@H](CCCCN)NC(=O)[C@@H]1CCCN1C(=O)[C@@H](N)CCCN=C(N)N)C(N)=O | 0.0011 | 0.0012 | 0.01 |  |  | 

More lines, main results first:

Row | Ki (Substance-P receptor) [µM] | Structure (SMILES) | EC50 (CHO [1]) [µM] | EC50 (CHO [2]) [µM] | Kb (CHO [3]) [µM] | Kb (CHO [4]) [µM] | Kb (CHO [5]) [µM]
4 | 0.079 | NCCCC[C@H](NC(=O)[C@@H]1CCCN1C(=O)[C@@H](N)CCCN=C(N)N)C(=O)N1CCC[C@H]1C(=O)N[C@@H](CCC(N)=O)C(=O)N[C@@H](CCC(N)=O)C(=O)N[C@@H](Cc1ccccc1)C(=O)N[C@@H](Cc1ccccc1)C(=O)N1CCC[C@H]1C(=O)N1CCC(Cc2ccccc2)[C@H]1C(=O)N[C@@H](Cc1c[nH]c2ccccc12)C(N)=O (some centres not stated) (H-RPKPQQFFP[X1]W-NH2) |  |  | 0.01 | 0.0251 | 0.0182
5 | 0.11 | CN(C(=O)[C@@H]1CCCN1C(=O)[C@H](Cc1ccccc1)NC(=O)[C@H](Cc1ccccc1)NC(=O)[C@H](CCC(N)=O)NC(=O)[C@H](CCC(N)=O)NC(=O)[C@@H]1CCCN1C(=O)[C@H](CCCCN)NC(=O)[C@@H]1CCCN1C(=O)[C@@H](N)CCCN=C(N)N)[C@@H](Cc1ccccc1)C(=O)N[C@@H](Cc1c[nH]c2ccccc12)C(N)=O (H-RPKPQQFFP[NMeF]W-NH2) |  |  | 0.398 | 0.347 | 0.115
